# Measured values taken from paper PMC11500341 (Scientific Reports, 2024).
# No end group written: not given here.
# Columns and labels:
# MDA-MB-231 cells [1] = experiment: Cell migration; type: cell-based; details: after 48 h and 72 h
# Outline: (§1)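 Cells were seeded at 0.2 × 10^6 per 35 mm dish in DMEM with 10% FBS and left to adhere overnight at 37 °C in 5% CO2. Monolayers were scratched with a sterile pipette tip and imaged at time zero. They were then treated: control, 0.05% DMSO vehicle, three test compound levels, doxorubicin, and doxorubicin plus the top level. The scratched area was re-imaged at 24, 48 and 72 h.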
# [2] = system: Caspase 3/7 in MDA-MB-231 cells; experiment: Caspase glow 3/7 assay, MDA-MB-231; type: cell-based; details: p ≤ 0.0001
# Outline: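 MDA-MB-231 cells were seeded at 5 × 10^3 per well and adhered overnight. They were exposed to the test compound (P1 75, P2 150, P3 300), Dox 0.2 or Dox + P3 for 24, 48 or 72 h. Caspase-Glo 3/7 reagent (substrate/luciferase) was added, followed by 30–60 min at 25 °C. Luminescence was then read.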
# VEGF = experiment: Western blot, VEGF expression; type: cell-based, human; details: MCF-7 and MDA-MB-231; after treatments
# Outline: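 MCF-7 and MDA-MB-231 lysates were taken 48 h and 72 h after the treatment groups. Protein was quantified by BCA and 30 µg run on 10% SDS-PAGE, then transferred to PVDF. Membranes were blocked 2 h in 5% milk in TBS-T. Mouse anti-human VEGF (1:300, in 5% BSA TBS-T) was applied overnight at 4 °C, then 2 h at room temperature. Detection used HRP goat anti-mouse (1:4000) and ECL, with band densitometry.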
# MCF-7 cells [3] = experiment: Cell migration; type: cell-based; details: after 48 h and 72 h
# Outline: as §1
# Rac1 [4] = experiment: Western blot, Rac1 expression; type: cell-based, human; details: for % change of protein expression: vs CT; for Rac1 expression (in words): 48 and 72 h
# Outline: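 MCF-7 cells (DMEM, 10% FBS) were treated per group for 48 and 72 h. Lysate protein was measured by BCA, and 30 µg was run on 10% SDS-PAGE and transferred to PVDF. Blots were blocked in 5% milk/TBS-T for 2 h. Rabbit anti-Rac1 (1:250) and GAPDH (1:500) antibodies were applied overnight at 4 °C, then 2 h at room temperature. HRP secondary (1:4000) and ECL detection followed, with band densitometry.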
# [5] = system: Caspase 3/7 in MCF-7 cells; experiment: Caspase glow 3/7 assay, MCF-7; type: cell-based; details: p ≤ 0.0001
# breast-cancer cells = details: cited from earlier work
# Rac1 and Tiam1 complex = details: cited from earlier work
# Phospho-p38α (Y-182) = experiment: Phospho-p38α concentration in serum and tumor tissue of mice by SPR; type: in vivo, Swiss Albino mice; details: 300 μm FGDWS, Mean ± SD, p-value 0.0001
# LIMK1 = LIMK1 concentration in serum and tumor tissue of mice by SPR; type: in vivo, Swiss Albino mice; details: 300 μm FGDWS, Mean ± SD
# Cofilin1 = Cofilin1 concentration in serum and tumor tissue of mice by SPR; type: in vivo, Swiss Albino mice; details: 300 μm FGDWS, Mean ± SD
# MDA-MB-231 cells [6] = experiment: Annexin V-FITC / PI assay, flow cytometry, MDA-MB-231; type: cell-based
# Outline: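 Cells were seeded at 0.2 × 10^6 per 35 mm dish and treated per group: control, vehicle (0.05% DMSO), test compound P1 75, P2 150, P3 300, Dox 0.2, or Dox + P3. They were then trypsinized, washed twice in PBS and resuspended in 1X binding buffer. Staining was annexin V-FITC for 10 min, then PI (50 µg/ml stock) for 20 min. Flow cytometry gave four-quadrant populations.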
# MCF-7 cells [7] = experiment: MTT cell viability assay, MCF-7; type: cell-based; details: 24, 48 and 72 h
# HEK-293 cells = experiment: MTT cell viability assay, HEK-293; type: cell-based; details: 25-500 μm FGDWS, 24, 48 and 72 h
# Outline: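 HEK-293 cells (DMEM, 10% FBS, passage 28–33) were seeded at 4 × 10^3 per well and adhered overnight. Test compound was added at 25, 50, 100, 150, 300 and 500 for 24, 48 and 72 h at 37 °C, 5% CO2. MTT (5 mg/ml) was incubated for 4 h, medium removed and DMSO added. Absorbance at 570 nm gave percent viability.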
# Rac1 [8] = experiment: Rac1 concentration in serum and tumor tissue of mice by SPR; type: in vivo, Swiss Albino mice; details: tumor tissue lysate; 300 μm FGDWS; Mean ± SD; p-value 0.0001
# MCF-7 cells [9] = experiment: Annexin V-FITC / PI assay, flow cytometry, MCF-7; type: cell-based; details: 72 h
# Outline: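 Test compound given to MCF-7 cells (0.2 × 10^6 per 35 mm dish) in these treatment groups: control, 0.05% DMSO vehicle, three test compound levels, doxorubicin, and doxorubicin plus the top level. Cells were trypsinized, washed twice in PBS and resuspended in binding buffer. Annexin V-FITC was added for 10 min, then PI (from a 50 µg/ml stock) for 20 min. Flow cytometry quadrants gave early apoptotic, late apoptotic, necrotic and healthy fractions.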
# Phospho-LIMK1 (T-508) = experiment: Phospho-LIMK1 concentration in serum and tumor tissue of mice by SPR; type: in vivo, Swiss Albino mice; details: 300 μm FGDWS, Mean ± SD
# P38α = experiment: p38α concentration in serum and tumor tissue of mice by SPR; type: in vivo, Swiss Albino mice; details: 300 μm FGDWS, Mean ± SD
# Rac1 [10] = target: Rac1 (Homo sapiens, UniProt P63000); experiment: SPR binding of peptide to immobilized Rac1
# MDA-MB-231 cells [11] = experiment: MTT cell viability assay, MDA-MB-231; type: cell-based; details: 24, 48 and 72 h
# Outline: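 MDA-MB-231 cells (passage 28–33; DMEM with 10% FBS and 1% penicillin/streptomycin) were seeded at 5 × 10^3 per well and left overnight. Four test compound doses were added for 24, 48 or 72 h at 37 °C in 5% CO2. MTT (5 mg/ml solution) was added for 4 h, medium removed, formazan dissolved in DMSO and read at 570 nm. Results were expressed as percent viability.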
# Phospho-Cofilin1 (S-3) = experiment: Phospho-Cofilin1 concentration in serum and tumor tissue of mice by SPR; type: in vivo, Swiss Albino mice; details: 300 μm FGDWS, Mean ± SD
# [12] = MDA-MB-231, 48 h, P3 300 μm / Dox 0.2 μm / Dox + P3 0.2 μm + 300 μm
# [13] = MDA-MB-231, 72 h, P3 300 μm / Dox 0.2 μm / Dox + P3 0.2 μm + 300 μm
# [14] = MCF-7, 48 h, P3 300 μm / Dox 0.2 μm / Dox + P3 0.2 μm + 300 μm
# [15] = MCF-7, 72 h, P3 300 μm / Dox 0.2 μm / Dox + P3 0.2 μm + 300 μm
# [16] = tumor tissue lysate, p-value 0.001
compound,measurement,setting,value
"COc1cccc2c1C(=O)c1c(O)c3c(c(O)c1C2=O)C[C@@](O)(C(=O)CO)C[C@@H]3O[C@H]1C[C@H](N)[C@H](O)[C@H](C)O1 [Dox, Doxorubicin, reference compound]",rate of cell proliferation and migration (ranking),MDA-MB-231 cells [1],"slowest in Dox + P3 followed by Dox, P3, P2 and P1"
same,fold change in RLU with respect to control (caspase 3/7),[2]; [12],0.84
same,fold change in RLU with respect to control (caspase 3/7),[2]; [13],1.02
same,VEGF expression (in words),VEGF,downregulated after treatments with peptide and Dox
same,rate of cell proliferation and migration (ranking),MCF-7 cells [3],"slowest in Dox + P3 followed by Dox, P3, P2 and P1"
same,% change of protein expression,Rac1 [4]; [14],13.13%
same,% change of protein expression,Rac1 [4]; [15],43.31%
same,% change of protein expression,Rac1 [4]; [12],32.57%
same,% change of protein expression,Rac1 [4]; [13],31.39%
same,fold change in RLU with respect to control (caspase 3/7),[5]; [14],1.64
same,fold change in RLU with respect to control (caspase 3/7),[5]; [15],0.79
CCN(CC)CCCC(C)Nc1nc(C)cc(Nc2ccc3nc(C)cc(N)c3c2)n1 (centres unmarked) [NSC23766],cell cycle arrest and apoptosis,breast-cancer cells,induce G1 cell cycle arrest and apoptosis
same,inhibition of Rac1-Tiam1 interaction,Rac1 and Tiam1 complex,inhibits the interactions between Rac1 and Tiam1 complex
FGDWS [FGDWS],rate of cell proliferation and migration (ranking),MDA-MB-231 cells [1],"slowest in Dox + P3 followed by Dox, P3, P2 and P1"
same,fold change in RLU with respect to control (caspase 3/7),"[2]; MDA-MB-231, 48 h, P1 75 μm",0.16
same,fold change in RLU with respect to control (caspase 3/7),"[2]; MDA-MB-231, 48 h, P2 150 μm",0.25
same,fold change in RLU with respect to control (caspase 3/7),[2]; [12],0.305
same,fold change in RLU with respect to control (caspase 3/7),"[2]; MDA-MB-231, 72 h, P1 75 μm",0.35
same,fold change in RLU with respect to control (caspase 3/7),"[2]; MDA-MB-231, 72 h, P2 150 μm",0.57
same,fold change in RLU with respect to control (caspase 3/7),[2]; [13],0.65
same,Phospho-p38α concentration,"Phospho-p38α (Y-182); serum, day 45",2.66 ± 0.16 ng/µL
same,Phospho-p38α concentration,Phospho-p38α (Y-182); tumor tissue lysate,2.77 ± 0.11 ng/µL
same,LIMK1 concentration,"LIMK1; serum, day 45, p-value 0.0001",6.86 ± 1.46 ng/µL
same,LIMK1 concentration,"LIMK1; tumor tissue lysate, p-value 0.005",6.37 ± 1.04 ng/µL
same,Cofilin1 concentration,"Cofilin1; serum, day 45, p-value 0.028",2.68 ± 0.28 ng/µL
same,Cofilin1 concentration,"Cofilin1; tumor tissue lysate, p-value 0.0048",2.83 ± 0.53 ng/µL
same,"population of apoptotic cells, dose dependence",MDA-MB-231 cells [6]; 72 h,increased with increasing FGDWS doses P1 to P3
same,apoptotic cell population,"MDA-MB-231 cells [6]; higher dose of peptide (P3 300 μm), or in combination with Dox",38.3%
same,"cell viability, dose and time dependence",MCF-7 cells [7],decreased in dose dependent manner with time
same,toxic effect on normal cells,HEK-293 cells,no toxic effect
same,VEGF expression (in words),VEGF,downregulated after treatments with peptide and Dox
same,Rac1 concentration,Rac1 [8],0.72 ± 0.02 ng/µL
same,"population of apoptotic cells, dose dependence",MCF-7 cells [9],increased with increasing FGDWS doses P1 to P3
same,Phospho-LIMK1 concentration,"Phospho-LIMK1 (T-508); serum, day 45, p-value 0.008",7.58 ± 2.25 ng/µL
same,Phospho-LIMK1 concentration,Phospho-LIMK1 (T-508); [16],8.01 ± 1.22 ng/µL
same,rate of cell proliferation and migration (ranking),MCF-7 cells [3],"slowest in Dox + P3 followed by Dox, P3, P2 and P1"
same,P38α concentration,"P38α; serum, day 45, p-value 0.004",3.13 ± 0.96 ng/µL
same,P38α concentration,P38α; [16],0.97 ± 0.06 ng/µL
same,Kd,Rac1 [10],807 nM
same,KA (association constant),"Rac1 [10]; SPR, Rac1 immobilized on CM5 (4000 RU), BIAevaluation 3.0",1.24e+06 M⁻¹
same,"cell viability, dose and time dependence",MDA-MB-231 cells [11],decreased in dose dependent manner with time
same,% change of protein expression,"Rac1 [4]; MCF-7, 48 h, P1 75 μm",1.08%
same,% change of protein expression,Rac1 [4]; [14],25.84%
same,% change of protein expression,"Rac1 [4]; MCF-7, 72 h, P1 75 μm",12.74%
same,% change of protein expression,Rac1 [4]; [15],31.23%
same,Rac1 expression (in words),Rac1 [4]; MCF-7,downregulated significantly with increase in concentration of peptide dose from P1 to P3
same,% change of protein expression,"Rac1 [4]; MDA-MB-231, 48 h, P1 75 μm",21.41%
same,% change of protein expression,Rac1 [4]; [12],36.01%
same,% change of protein expression,"Rac1 [4]; MDA-MB-231, 72 h, P1 75 μm",15.03%
same,% change of protein expression,Rac1 [4]; [13],48.31%
same,Rac1 expression (in words),Rac1 [4]; MDA-MB-231,downregulated significantly with increase in concentration of peptide dose from P1 to P3
same,fold change in RLU with respect to control (caspase 3/7),"[5]; MCF-7, 48 h, P1 75 μm",0.24
same,fold change in RLU with respect to control (caspase 3/7),"[5]; MCF-7, 48 h, P2 150 μm",0.402
same,fold change in RLU with respect to control (caspase 3/7),[5]; [14],0.93
same,fold change in RLU with respect to control (caspase 3/7),"[5]; MCF-7, 72 h, P1 75 μm",0.33
same,fold change in RLU with respect to control (caspase 3/7),"[5]; MCF-7, 72 h, P2 150 μm",0.47
same,fold change in RLU with respect to control (caspase 3/7),[5]; [15],0.66
same,Phospho-Cofilin1 concentration,"Phospho-Cofilin1 (S-3); serum, day 45, p-value 0.006",8.35 ± 1.15 ng/µL
same,Phospho-Cofilin1 concentration,Phospho-Cofilin1 (S-3); [16],7.14 ± 1.34 ng/µL
